The record followed here is ChEMBL document CHEMBL3813699, “Structure-Activity Relationships of a Diverse Class of Halogenated Phenazines That Targets Persistent, Antibiotic-Tolerant Bacterial Biofilms and Mycobacterium tuberculosis” (J Med Chem, 2016).

pIC50: −log10 of the molar value. Converted amounts (≈) assume the structure as drawn.

Series [1] has as its system Staphylococcus aureus. Description: Antibiofilm activity against methicillin-resistant Staphylococcus aureus isolate 2 assessed as biofilm eradication incubated for 24 hrs by CBD assay. Type of series: functional. Particulars: for MBC: Staphylococcus aureus, isolate 2, 24 h. The method, boiled down:
(§1)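 Calgary Biofilm Device: pegs inoculated with mid-log culture diluted 1,000-fold in TSB + 0.5% glucose, 24 h 37 °C; washed pegs challenged with 2-fold dilutions 24 h 37 °C; pegs moved to fresh TSBG 24 h; MBEC = lowest concentration leaving no turbidity; 2–6 independent experiments.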

Series [2] can be described thus: Induction of hemolysis in human RBC at 200 uM incubated for 1 hr. In kind it is cell-based, Erythrocyte. Particulars: red blood cells, read-out: Activity. The method, boiled down:
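Human RBCs (EDTA), washed three times in Tris-buffered saline pH 7.2; 2% hRBC with compound at final 200 µM, 1 h 37 °C; supernatant OD405; % hemolysis relative to DMSO (0%) and Triton X (100%).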

Series [3] relates to Staphylococcus epidermidis. Description: Antibacterial activity against methicillin-resistant Staphylococcus epidermidis ATCC 35984 assessed as biofilm eradication incubated for 24 hrs by CBD assay. Particulars: for MBC: Staphylococcus epidermidis, ATCC 35984, 24 h. Type of series: functional. A digest of the protocol: as §1
For series [4], the system named is Enterococcus faecium. Description: Antibacterial activity against vancomycin-resistant Enterococcus faecium ATCC 700221 incubated for 16 to 18 hrs by broth microdilution method. In kind it is functional.
Series [5] concerns Staphylococcus aureus. Description: Antibacterial activity against methicillin-resistant Staphylococcus aureus BAA-44 incubated for 16 to 18 hrs by broth microdilution method. Type of series: functional.
Series [6] has as its system Staphylococcus epidermidis. The experiment in a line: Antibacterial activity against Staphylococcus epidermidis ATCC 12228 incubated for 16 to 18 hrs by broth microdilution method. In kind it is functional. A general note: In broth dilution the organism is exposed to a series of concentrations in liquid medium.
For series [7], the system named is Staphylococcus aureus. The experiment in a line: Antibacterial activity against methicillin-resistant Staphylococcus aureus clinical isolate 2 incubated for 16 to 18 hrs by broth microdilution method. In kind it is functional.
Series [8] deals with Staphylococcus epidermidis. Description: Antibacterial activity against methicillin-resistant Staphylococcus epidermidis ATCC 35984 incubated for 16 to 18 hrs by broth microdilution method. In kind it is functional.
The subject of series [9] is Staphylococcus aureus. The experiment in a line: Antibacterial activity against methicillin-resistant Staphylococcus aureus BAA-1707 incubated for 16 to 18 hrs by broth microdilution method. In kind it is functional.
In series [10] the test system is Staphylococcus aureus. The experiment in a line: Antibiofilm activity against methicillin-resistant Staphylococcus aureus BAA-1707 assessed as biofilm eradication incubated for 24 hrs by CBD assay. In kind it is functional. The method, boiled down:
as §1

The subject of series [11] is Enterococcus faecium. The experiment in a line: Antibiofilm activity against […]-resistant Enterococcus faecium ATCC 700221 assessed as biofilm eradication incubated for 24 hrs by CBD assay. Particulars: for MBC: Enterococcus faecium, ATCC 700221, 24 h. In kind it is functional. The method, boiled down: as §1
For series [12], the system named is HeLa. Description: Cytotoxicity against human HeLa cells after 24 hrs by LDH release assay. Type of series: cell-based. The method, boiled down: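 HeLa in DMEM + 10% FBS, 37 °C 5% CO2, at 70–80% confluence treated with 25, 50, 100 µM for 24 h; DMSO vehicle; Triton X-100 2% v/v max-LDH control, medium-only negative; supernatant with LDH reaction mix 30 min room temperature, stopped, absorbance 490 nm.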

Take `O=C(O)CN(CCN(CC(=O)O)CC(=O)O)CC(=O)O` [EDETIC ACID]: in series [1], the MBEC was greater than 2000 µM and the MBC is 2000 µM (≈ 584 µg/mL). Besides, the hemolysis at 1 h, 200 µM in [2] was 3%. Also, in series [3], the MBEC was greater than 2000 µM and the MBC came to 1000 µM (≈ 292 µg/mL).
As for `Cc1nc2c(Br)cc(Br)c(O)c2nc1C`, the MIC in series [4] is 25 µM (≈ 8.3 µg/mL); in series [5], 6.25 µM (≈ 2.07 µg/mL); in series [6] it was 12.5 µM (≈ 4.15 µg/mL). Further, the MBEC in series [1] is 1500 µM. Besides, the MBC in series [1] was 125 µM (≈ 41.5 µg/mL). In addition, the hemolysis at 1 h, 200 µM in series [2] was no more than 1%.
On to `C=CCc1cc(Br)c2nc3cc(Br)c(Br)cc3nc2c1O`, for which the MIC in series [4], in series [6] and in [7] was greater than 100 µM each time.
For the compound `Oc1c(I)cc(Cl)c2nc3ccccc3nc12`, the minimum inhibitory concentration (MIC) is 6.25 µM (≈ 2.23 µg/mL) in series [4]; 12.5 µM (≈ 4.46 µg/mL) in series [5]; 25 µM (≈ 8.91 µg/mL) in series [6]; 25 µM (≈ 8.91 µg/mL) in series [7]; 25 µM (≈ 8.91 µg/mL) in [8]; 3.13 µM (≈ 1.12 µg/mL) in [9]. The MBEC in series [1] and in series [3] was 250 µM each time. Besides, the figures for the MBC in series [1] and in [3] were 93.8 µM (≈ 33.4 µg/mL) and 125 µM (≈ 44.6 µg/mL), respectively. In addition, the hemolysis at 1 h, 200 µM in [2] is no more than 1%.
For the compound `COc1cccc2nc3cc(Cl)c(Cl)cc3nc12`, the MIC in series [4], in series [6], in [7] and in series [8] was greater than 100 µM throughout.
As for `CCCCc1cc(Br)c(O)c2nc3ccccc3nc12`, the MIC turned out to be 0.78 µM (≈ 0.258 µg/mL) in series [4] and 3.13 µM (≈ 1.04 µg/mL) in [7]. In addition, the MBEC in [10] is 62.5 µM; in series [1], 188 µM; in [11], 2 µM; in series [3], 23.5 µM. The MBC in [10] (Staphylococcus aureus, BAA-1707, 24 h) amounted to 46.9 µM (≈ 15.5 µg/mL); in series [1], 46.9 µM (≈ 15.5 µg/mL); in [11], 2 µM (≈ 0.662 µg/mL); in series [3], 11.7 µM (≈ 3.88 µg/mL). Further, in series [2], the hemolysis at 1 h, 200 µM was found to be 11.5%.
As to `Oc1c(Cl)cc(Br)c2nc3ccccc3nc12`, the MIC stood at 6.25 µM (≈ 1.93 µg/mL) in series [4], 3.13 µM (≈ 0.969 µg/mL) in [5], 3.13 µM (≈ 0.969 µg/mL) in series [6] and 1.56 µM (≈ 0.483 µg/mL) in series [8]. For the same compound, the figures for the MBEC in series [1], in [11] and in series [3] were greater than 1000 µM, 11.7 µM and 375 µM, respectively. The figures for the MBC in series [1], in series [11] and in [3] were 62.5 µM (≈ 19.3 µg/mL), 11.7 µM (≈ 3.62 µg/mL) and 31.3 µM (≈ 9.69 µg/mL), respectively. Also, the hemolysis at 1 h, 200 µM in series [2] was no more than 1%. For the same compound, in series [12], the pIC50 is less than 4.00.
Turning to `N#CC(C#N)=NNc1cccc(Cl)c1` [CARBONYL CYANIDE M-CHLOROPHENYLHYDRAZONE], in [1], the MBEC is 1000 µM and the MBC was found to be 31.3 µM (≈ 6.4 µg/mL). In addition, the hemolysis at 1 h, 200 µM in series [2] came out at 3.5%. Moreover, in series [3], the MBEC is 93.8 µM and the MBC came out at 31.3 µM (≈ 6.4 µg/mL).
Take `NC(=O)c1cnccn1` [PYRAZINAMIDE]: in series [1], the MBEC was greater than 2000 µM and the MBC was greater than 2000 µM.
As to `Oc1c(Cl)cc(Cl)c2nc3ccccc3nc12`, the MIC in [4] is 12.5 µM (≈ 3.31 µg/mL); in series [5], 3.13 µM (≈ 0.83 µg/mL); in series [6] it was 3.13 µM (≈ 0.83 µg/mL); in [7] it was 3.13 µM (≈ 0.83 µg/mL); in series [8] it was 3.13 µM (≈ 0.83 µg/mL); in series [9], 3.13 µM (≈ 0.83 µg/mL). In series [1], the MBEC is greater than 1000 µM. The MBC in series [1] was 62.5 µM (≈ 16.6 µg/mL). The hemolysis at 1 h, 200 µM in series [2] is no more than 1%.

In general, MIC refers to the least concentration at which growth counts as inhibited. What is called pIC50 is the IC50 on a negative log10 scale, so that one unit is a factor of ten. Read a low pIC50 as a high IC50.
